Measurements from ChEMBL document CHEMBL4428027, “3-Hydroxypyrimidine-2,4-diones as Selective Active Site Inhibitors of HIV Reverse Transcriptase-Associated RNase H: Design, Synthesis, and Biochemical Evaluations” (J Med Chem, 2016).
pIC50: −log10 of the molar value.

Tests used:
[1] = biological target: T1, Human immunodeficiency virus type 1 reverse transcriptase (Human immunodeficiency virus 1, UniProt Q72547); assay: Inhibition of RNase H activity of full length recombinant HIV1 reverse transcriptase assessed as reduction in RNA 5'-end directed cleavage using HTS3 substrate; conditions: for pIC50: read-out: IC50
[2] = Toxicity against human HeLa P4/R5 cells; format: cell-based
[3] = biological target: T1, Human immunodeficiency virus type 1 reverse transcriptase; assay: Inhibition of polymerase activity of HIV1 reverse transcriptase using poly(rA)-oligo(dT)16 and [3H]-TTP incubated for 20 mins by liquid scintillation spectrometry; conditions: for pIC50: read-out: IC50
In short: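 Reaction mix: 10 µM [3H]-TTP, 40 nM poly(rA)-oligo(dT)16, 50 mM Tris-HCl pH 7.4 (37°C), 60 mM KCl, 5 mM MgCl2. Started with 10 nM RT; 20 min at 37°C. Quenched in ice-cold 10% TCA with 20 mM sodium pyrophosphate, then glass-fibre filtered and washed with TCA and ethanol. Label incorporation read by liquid scintillation.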

[4] = biological target: T1, Human immunodeficiency virus type 1 reverse transcriptase; assay: Inhibition of RNase H activity of full length recombinant HIV1 reverse transcriptase assessed as reduction in nonspecific internal cleavage using HTS1 substrate; conditions: read-out: IC50
In short: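 Recombinant p66/p51 RT heterodimer. Fluorescent RNA/DNA duplex substrate HTS-1 measures internal cleavage. IC50 is the mean of at least three independent experiments.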

[5] = biological target: T1, Human immunodeficiency virus type 1 reverse transcriptase; assay: Inhibition of RNase H activity of full length recombinant HIV1 reverse transcriptase assessed as reduction in DNA 3'-end cleavage using HTS2 substrate; conditions: for pIC50: read-out: IC50
In short: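 Recombinant p66/p51 RT heterodimer. Fluorescent RNA/DNA duplex substrate HTS-2 reports DNA 3′-end-directed (polymerase-dependent) cleavage. IC50 is the mean of at least three independent experiments.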

[6] = biological target: T1, Human immunodeficiency virus type 1 reverse transcriptase; assay: Inhibition of re-constituted HIV1 reverse transcriptase RNase H domain fragment; conditions: for pIC50: read-out: IC50
In short: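 Secondary check using a catalytically active, isolated HIV RNase H domain fragment (reconstituted) with duplex substrate HTS-1.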

SMILES | pIC50 [1] | CC50 [2] [µM] | IC50 [3] | pIC50 [4] | pIC50 [5] | pIC50 [6] | IC50 [5] | IC50 [1] | IC50 [6] | pIC50 [3]
Cn1c(Nc2ccc(-c3ccc(C(F)(F)F)cc3)cc2)cc(=O)n(O)c1=O | 5.18 | 10 | Not Active | 5.44 | 5.05 | 5.66 | – | – | – | –
Cn1c(Oc2cccc(-c3ccccc3)c2)cc(=O)n(O)c1=O | 4.82 | 3 | Not Active | 6.00 | – | 5.41 | Not Active | – | – | –
Cn1c(Oc2cccc(-c3ccc(C(F)(F)F)cc3)c2)cc(=O)n(O)c1=O | – | > 25 | Not Active | 5.02 | – | – | Not Active | Not Active | Not Active | –
COc1ccccc1-c1ccc(Nc2cc(=O)n(O)c(=O)n2C)cc1 | 5.05 | – | Not Active | 5.55 | 5.03 | – | – | – | – | –
Cn1c(Oc2ccccc2-c2ccccc2O)cc(=O)n(O)c1=O | – | – | Not Active | 4.96 | – | – | Not Active | Not Active | – | –
Cn1c(Nc2cccc(-c3cncnc3)c2)cc(=O)n(O)c1=O | 5.41 | > 25 | Not Active | 5.85 | 5.39 | 6.05 | – | – | – | –
COc1cccc(-c2ccc(Nc3cc(=O)n(O)c(=O)n3C)cc2)c1 | 5.29 | 6 | Not Active | 6.10 | 5.46 | 5.77 | – | – | – | –
Cn1c(Oc2ccc(-c3ccncc3)cc2)cc(=O)n(O)c1=O | 5.00 | – | Not Active | 5.43 | – | – | Not Active | – | – | –
Cn1c(Oc2ccc(-c3cccc(C#N)c3)cc2)cc(=O)n(O)c1=O | 4.96 | – | Not Active | 5.72 | 4.89 | – | – | – | – | –
Cc1ccc(-c2cccc(Nc3cc(=O)n(O)c(=O)n3C)c2)cc1 | 5.21 | – | – | 5.77 | 5.14 | – | – | – | – | 4.77
COc1cccc(OC)c1-c1cccc(Nc2cc(=O)n(O)c(=O)n2C)c1 | 5.35 | 8 | Not Active | 5.72 | 5.16 | 5.92 | – | – | – | –
Cn1c(Oc2ccc(-c3ccc(C#N)cc3)cc2)cc(=O)n(O)c1=O | 5.33 | – | Not Active | 5.60 | 4.96 | – | – | – | – | –
COc1ccc(-c2cccc(Nc3cc(=O)n(O)c(=O)n3C)c2)c(OC)c1 | 5.38 | 6 | – | 6.00 | 5.68 | 5.96 | – | – | – | 5.20
O=c1cc(Nc2ccc(-c3ccc(O)cc3)cc2)[nH]c(=O)n1O | 6.43 | – | – | 6.74 | 6.35 | – | – | – | – | 6.09
Cn1c(Oc2ccc(-c3ccc(C(F)(F)F)cc3)cc2)cc(=O)n(O)c1=O | – | – | Not Active | 5.21 | – | – | Not Active | Not Active | – | –
Cn1c(Oc2cccc(-c3ccc(C#N)cc3)c2)cc(=O)n(O)c1=O | 5.41 | – | Not Active | 5.92 | 5.16 | – | – | – | – | –
COc1ccccc1-c1ccccc1Oc1cc(=O)n(O)c(=O)n1C | – | 8 | Not Active | 5.09 | – | 4.89 | Not Active | Not Active | – | –
O=c1cc(Nc2cccc(-c3ccc(Cl)cc3)c2)[nH]c(=O)n1O | 6.43 | – | – | 6.66 | 6.35 | – | – | – | – | 6.07
COc1cc(OC)cc(-c2ccc(Nc3cc(=O)n(O)c(=O)n3C)cc2)c1 | 5.04 | 15 | – | 5.80 | 5.14 | 5.74 | – | – | – | 5.19
Cn1c(Oc2cccc(-c3cccc(C#N)c3)c2)cc(=O)n(O)c1=O | 5.34 | – | Not Active | 6.05 | 5.17 | – | – | – | – | –
Cn1c(Oc2ccccc2-c2ccc(C(F)(F)F)cc2)cc(=O)n(O)c1=O | 4.68 | 6 | Not Active | 5.41 | – | 5.29 | Not Active | – | – | –
COc1cc(OC)cc(-c2cccc(Nc3cc(=O)n(O)c(=O)n3C)c2)c1 | 5.40 | 10 | Not Active | 6.22 | 5.55 | 5.85 | – | – | – | –
Cc1ccc(-c2ccc(Nc3cc(=O)n(O)c(=O)n3C)cc2)cc1 | 5.18 | 5 | Not Active | 5.57 | 5.19 | 5.72 | – | – | – | –
